The text below walks through data of ChEMBL document CHEMBL1125247, “Muscarinic cholinergic agonists and antagonists of the 3-(3-alkyl-1,2,4-oxadiazol-5-yl)-1,2,5,6-tetrahydropyridine type. Synthesis and structure-activity relationships” (J Med Chem, 1991).

The target of test [1] is Muscarinic acetylcholine receptor (Rattus norvegicus) (UniProt P08482+P08483+P08485+P08911+P10980).
Test [2] deals with Muscarinic acetylcholine receptor. Description: In Vitro binding affinity to the muscarinic acetylcholine receptor site in rat brain by using [3H]QNB as the radioligand. The format is tissue-based.
Test [3] has the same target. Kind of test: (§1) Agonist activity at muscarinic acetylcholine receptor in isolated guinea pig ileum. The format is functional, tissue-based, Cavia porcellus.
For test [4] the target is unchanged. Description: In vitro binding affinity to muscarinic acetylcholine receptor site in rat brain assayed using [3H]oxotremorine-M as the radioligand. In kind it is tissue-based.
Test [5] addresses Muscarinic acetylcholine receptor M3 (Cavia porcellus) (UniProt Q8VH26). Description: Antagonist activity at muscarinic acetylcholine receptor in isolated guinea pig ileum. The format is functional, tissue-based. The method in brief:
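Isolated guinea pig ileum in tyrode solution; agonist dose-response curves built sequentially with 30-s contact time. Antagonist added to the tyrode 5 min before agonist responses were retested. K_B from regression analysis using at least four points, n = 4-8 per point.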

Test [6] has as its target Muscarinic acetylcholine receptor (Cavia porcellus). Kind of test: Antagonist activity at muscarinic acetylcholine receptor in isolated guinea pig ileum.
Test [7] deals with Muscarinic acetylcholine receptor. The description is as §1. The format is functional, tissue-based, Cavia porcellus. The method in brief: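 Isolated ileum in Tyrode solution. Cumulative-free sequential agonist dose-response curves, 30-s contact time per dose. Contraction read out; EC50 derived from the curves. Efficacy expressed as percent of maximal contraction relative to the full agonist acetylcholine.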
This is another data set of the same source.

For test [8], the target named is Muscarinic acetylcholine receptor (Cavia porcellus). Description: Antagonistic activity at muscarinic acetylcholine receptor in isolated guinea pig ileum.

Sequence of Muscarinic acetylcholine receptor M3 (Cavia porcellus) (Q8VH26 1-587): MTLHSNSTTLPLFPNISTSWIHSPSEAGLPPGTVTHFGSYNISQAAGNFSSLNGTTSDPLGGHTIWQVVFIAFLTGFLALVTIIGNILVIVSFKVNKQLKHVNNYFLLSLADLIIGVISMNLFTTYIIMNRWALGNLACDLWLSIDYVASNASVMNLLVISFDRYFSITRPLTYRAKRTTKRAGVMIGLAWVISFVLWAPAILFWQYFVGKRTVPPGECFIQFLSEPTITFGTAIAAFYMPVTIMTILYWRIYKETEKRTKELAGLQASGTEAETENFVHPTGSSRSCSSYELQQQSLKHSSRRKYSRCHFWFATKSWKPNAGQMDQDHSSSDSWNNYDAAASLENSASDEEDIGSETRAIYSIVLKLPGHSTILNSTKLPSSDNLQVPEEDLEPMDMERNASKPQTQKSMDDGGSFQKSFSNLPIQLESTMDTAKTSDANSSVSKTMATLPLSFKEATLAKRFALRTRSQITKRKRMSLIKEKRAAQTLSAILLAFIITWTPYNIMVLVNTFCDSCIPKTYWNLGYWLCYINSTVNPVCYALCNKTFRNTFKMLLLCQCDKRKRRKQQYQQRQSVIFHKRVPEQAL

Molecule `CCCc1nc(C2=CCCN(C)C2)no1.O=C(O)C(=O)O` returned a Muscarinic agonist index in test [1] of 80. Moreover, the IC50 came out at 88000 nM in test [2] and 681 nM in test [4]. In addition, in test [3], the EC50 is greater than 30000 nM. The molecule further displayed a Kb in test [5] of 3380 nM.
For `CN1CCC=C(c2nc(C3CCCCCC3)no2)C1.O=C(O)C(=O)O`, in that order: less than 3, 16000 nM, greater than 850 nM, greater than 30000 nM and 160 nM.
The molecule `CCCCCc1noc(C2=CCCN(C)C2)n1.O=C(O)C(=O)O` displayed a Muscarinic agonist index in test [1] of 29. Moreover, the results for the concentration for half-maximal inhibition (IC50) in test [2] and in test [4] were 6700 nM and 36.9 nM, respectively. This molecule registered an EC50 in test [3] of 620 nM.
In the same order, the values of `COCc1noc(C2=CCCN(C)C2)n1.O=C(O)C(=O)O` are 249, 66900 nM, 43.5 nM and 420 nM.
For `CN1CCC=C(c2nc(CC3CC3)no2)C1.O=C(O)C(=O)O`, in that order: 235, 11300 nM, 7.8 nM and 1000 nM.
With `CC(C)c1noc(C2=CCCN(C)C2)n1.O=C(O)C(=O)O`, in test [1], the Muscarinic agonist index was determined as 14. Further, the IC50 is 15800 nM in test [2] and 182 nM in test [4]. Also, in test [3], the EC50 is greater than 30000 nM. Moreover, the antagonist dissociation constant (Kb) in test [5] turned out to be 200 nM.
Molecule `CCCCCCCCc1noc(C2=CCCN(C)C2)n1.O=C(O)C(=O)O` yielded a Muscarinic agonist index in test [1] of 30. Moreover, the IC50 in test [2] was found to be 11000 nM; in test [4], 59.9 nM. In test [3], the EC50 was determined as 1460 nM.
For `CCCCCCCc1noc(C2=CCCN(C)C2)n1.O=C(O)C(=O)O`, in that order: 52, 9100 nM, 28.3 nM and 130 nM.
With `Cc1nc(C2=CCCN(C)C2)no1.O=C(O)C(=O)O`, the Muscarinic agonist index in test [1] stood at 68. Further, the IC50 in test [2] was found to be 401000 nM; in test [4], 955 nM. This molecule also displayed an EC50 in test [3] greater than 30000 nM. For the same molecule, the antagonist equilibrium constant (Kb) in test [6] turned out to be 8000 nM.
As to `CN1CCC=C(c2nc(C3CCC3)no2)C1.O=C(O)C(=O)O`, in test [1], the Muscarinic agonist index came to 11. In test [7], the EC50 is greater than 30000 nM. The results for the IC50 in test [2] and in test [4] were 12900 nM and 191 nM, respectively. The Kb in test [8] stood at 650 nM.
Consider `CCc1nc(C2=CCCN(C)C2)no1.O=C(O)C(=O)O`, for which the Muscarinic agonist index in test [1] is 26. Further, the IC50 in test [2] is 156000 nM; in test [4] it was 954 nM. Moreover, the EC50 in test [3] is greater than 30000 nM. For the same molecule, the Kb in test [6] stood at 5750 nM.
Turning to `CCCCc1noc(C2=CCCNC2)n1`, the Muscarinic agonist index in test [1] was 339. Also, the IC50 in test [2] was found to be 25300 nM; in test [4], 12.1 nM. This molecule also had an EC50 in test [3] of 320 nM.
Regarding `CCOCCc1noc(C2=CCCN(C)C2)n1.O=C(O)C(=O)O`, the Muscarinic agonist index in test [1] amounted to 65. Moreover, the IC50 is 42800 nM in test [2] and 107 nM in test [4]. In test [3], this molecule returned an EC50 of 1280 nM.
In test [1], `CN1CCC=C(c2nc(C(C)(C)C)no2)C1.O=C(O)C(=O)O` yielded a Muscarinic agonist index of 5. Further, the half-inhibitory concentration (IC50) in test [2] amounted to 9000 nM; in test [4], 286 nM. In test [3], this molecule showed an EC50 greater than 30000 nM. In addition, the Kb in test [5] was found to be 200 nM.
In the same order, the values of `CN1CCC=C(c2nc(C3CCCC3)no2)C1.O=C(O)C(=O)O` are 15, 10800 nM, 102 nM, greater than 30000 nM and 1550 nM.
Regarding `CCCCc1noc(C2=CCCN(CC)C2)n1`, in test [1], the Muscarinic agonist index was 39. In addition, the IC50 in test [2] was determined as 20600 nM; in test [4], 86.2 nM. The 50% effective concentration (EC50) in test [3] was greater than 30000 nM. For the same molecule, the Kb in test [5] is 700 nM.
In turn, `COCCc1noc(C2=CCCN(C)C2)n1.O=C(O)C(=O)O` displayed a Muscarinic agonist index in test [1] of 47. The 50% inhibitory concentration (IC50) was found to be 41500 nM in test [2] and 144 nM in test [4]. The same molecule came in with an EC50 in test [3] of 720 nM.
In the case of `CCCCc1noc(C2=CCC(C)N(C)C2)n1` (configuration not stated), in test [1], the Muscarinic agonist index was 11. For the same molecule, the IC50 in test [2] amounted to 10200 nM; in test [4] it was 145 nM. In addition, the EC50 in test [3] is greater than 30000 nM. In test [5], the Kb stood at 130 nM.
For `Cc1noc(C2=CCCN(C)C2)n1.O=C(O)C(=O)O`, the Muscarinic agonist index in test [1] amounted to 540. Further, the IC50 in test [2] is 41000 nM; in test [4], 12.3 nM. The molecule also returned an EC50 in test [3] of 32 nM.
In turn, `CCCCc1noc(C2=CC(C)CNC2)n1` (configuration not stated) came in with a Muscarinic agonist index in test [1] of 15. For the same molecule, the values for the IC50 in test [2] and in test [4] were 64300 nM and 685 nM, respectively. In test [3], the EC50 is greater than 30000 nM.
In test [1], `CN1CCC=C(c2nc(C3CC3)no2)C1.O=C(O)C(=O)O` came in with a Muscarinic agonist index of 14. The half-inhibitory concentration (IC50) turned out to be 6800 nM in test [2] and 78 nM in test [4]. This molecule also gave an EC50 in test [3] greater than 30000 nM. In test [5], this molecule yielded a Kb of 150 nM.
In test [1], `CCc1noc(C2=CCCN(C)C2)n1.O=C(O)C(=O)O` came in with a Muscarinic agonist index of 520. For the same molecule, the IC50 in test [2] came to 35300 nM; in test [4] it was 11 nM. The molecule also showed an EC50 in test [3] of 200 nM.
`CCCCc1noc(C2CN3CCC2CC3)n1` (configuration not stated) registered a Muscarinic agonist index in test [1] of 4. The molecule also returned an EC50 in test [7] greater than 30000 nM. For the same molecule, the IC50 in test [2] worked out at 1500 nM; in test [4], 58.5 nM. The same molecule had a Kb in test [5] of 70 nM.
`CCCCc1noc(C2=CCC3CCC2N3C)n1` (configuration not stated) displayed a Muscarinic agonist index in test [1] of 8. The figures for the concentration for half-maximal inhibition (IC50) in test [2] and in test [4] were 8900 nM and 181 nM, respectively. The molecule also had an EC50 in test [3] greater than 30000 nM. This molecule also registered a Kb in test [5] of 220 nM.
Regarding `CCCCc1noc(C2=CCCN(C)C2)n1.O=C(O)C(=O)O`, the Muscarinic agonist index in test [1] stood at 181. In addition, the IC50 in test [2] turned out to be 15800 nM; in test [4], 14.1 nM. This molecule displayed an EC50 in test [3] of 150 nM.
For `CCCc1noc(C2=CCCN(C)C2)n1.O=C(O)C(=O)O`, in that order: 447, 17400 nM, 6.3 nM and 100 nM.

By IC50 is commonly meant the concentration that inhibits the measured activity by half. High values mean weaker potency in that assay, low ones greater potency in that assay. A word on the EC50: it is the concentration at which the effect is half-maximal. Read a low EC50 as higher potency in that assay. For orientation: Kb means the equilibrium dissociation constant of an antagonist, usually derived from a functional assay.
